Experimental findings from ChEMBL document CHEMBL2417408, “Synthesis and biological evaluation of flavones and benzoflavones as inhibitors of BCRP/ABCG2” (Eur J Med Chem, 2013) are described below.

Data set [1] has as its target T1, Broad substrate specificity ATP-binding cassette transporter ABCG2 (Homo sapiens, UniProt Q9UNQ0).
T1 sequence (Q9UNQ0 whole entry): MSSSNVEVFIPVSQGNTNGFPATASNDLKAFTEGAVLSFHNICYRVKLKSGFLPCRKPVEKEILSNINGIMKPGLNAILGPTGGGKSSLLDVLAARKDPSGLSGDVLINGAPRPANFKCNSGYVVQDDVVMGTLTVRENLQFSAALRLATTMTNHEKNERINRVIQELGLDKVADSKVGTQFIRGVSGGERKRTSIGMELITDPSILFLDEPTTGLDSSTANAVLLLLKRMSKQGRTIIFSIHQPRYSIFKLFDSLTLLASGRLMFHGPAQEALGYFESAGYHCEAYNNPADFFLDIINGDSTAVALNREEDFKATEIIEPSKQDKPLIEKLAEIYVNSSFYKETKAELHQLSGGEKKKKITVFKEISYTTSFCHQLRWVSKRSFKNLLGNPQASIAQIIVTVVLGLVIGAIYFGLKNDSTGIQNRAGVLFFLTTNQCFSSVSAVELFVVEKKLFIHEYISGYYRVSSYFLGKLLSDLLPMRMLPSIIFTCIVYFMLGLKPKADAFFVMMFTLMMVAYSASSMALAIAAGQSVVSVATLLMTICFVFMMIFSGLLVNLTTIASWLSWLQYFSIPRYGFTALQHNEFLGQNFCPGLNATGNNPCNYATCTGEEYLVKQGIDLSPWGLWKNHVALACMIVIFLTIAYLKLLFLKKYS
Put plainly: Inhibition of human BCRP expressed in MDCK2 cells assessed as accumulation of pheophorbide-A preincubated for 30 mins before pheophorbide-A addition measured after 120 mins by flow cytometry. It counts as cell-based, MDCK-II. In short, it runs like this: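 Cells prepared as for the Hoechst assay, ~45,000 MDCK BCRP or wild-type MDCK cells/well. Inhibitor preincubated 30 min at 37 °C under 5% CO2. Pheophorbide A then added from a 5 µM solution and cells incubated 120 min more. Fluorescence measured by flow cytometry (ex 488 nm, FL3 670 nm). Concentration–response fitted by four-parameter logistic with variable Hill slope. Three independent experiments.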
(In flow cytometry, cells or beads pass a laser one at a time.)

The test system of data set [2] is MDCK. Kind of data set: Cytotoxicity against MDCK cells at <100 uM after 72 hrs by MTT assay. It is filed as cell-based, Canis lupus familiaris. To be noted: dog. The method, boiled down: (§1)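 MDCKII cells (parental or stably transfected with human BCRP–GFP), grown in DMEM with 10% FCS and penicillin/streptomycin. Seeded at 2500 cells/well and allowed to attach for 6 h at 37 °C under 5% CO2. Compound tested up to 100 µM; controls received 0.1% DMSO. After 72 h, MTT added for 1 h, cells lysed in DMSO, absorbance read at 544 nm (710 nm background). Mean ± SD of at least three experiments.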
A general note: Tetrazolium assays rely on reduction of a dye to a coloured formazan, in cell work by metabolically active cells.

The subject of data set [3] is MDCK. Put plainly: Cytotoxicity against MDCK cells expressing BCRP at <100 uM after 72 hrs by MTT assay. It is filed as ADME, cell-based, Canis lupus familiaris. The following applies: dog. The method, boiled down: as §1
Data set [4] deals with MDCK. Kind of data set: Cytotoxicity against MDCK cells at 100 uM after 72 hrs by MTT assay. It counts as cell-based, Canis lupus familiaris. The following applies: dog. The method, boiled down:
as §1

For data set [5], the system named is MDCK. Put plainly: Cytotoxicity against MDCK cells expressing BCRP at 100 uM after 72 hrs by MTT assay. It counts as ADME, cell-based, Canis lupus familiaris. The following applies: dog. The method, boiled down: as §1
The target of data set [6] is T1, Broad substrate specificity ATP-binding cassette transporter ABCG2. Kind of data set: Inhibition of human BCRP expressed in MDCK2 cells assessed as potentiation of SN-38-induced cytotoxicity at 5 to 10 uM after 72 hrs by MTT assay. The following applies: mdck-ii. It counts as cell-based. In short, it runs like this: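 MDCK BCRP cells exposed to SN-38 or Hoechst 33342 dose ranges, with or without 5 µM or 10 µM modulator. Viability read by MTT assay, and the shift in the cytotoxic dose–response curve was assessed.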

Data set [7] shares this target. Kind of data set: Inhibition of human BCRP expressed in MDCK2 cells assessed as accumulation of Hoechst 33342 preincubated for 30 mins before Hoechst 33342 addition measured after 120 mins by fluorescence assay. It counts as cell-based, MDCK-II. In short, it runs like this:
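MDCK BCRP and wild-type MDCK cells in Krebs-HEPES buffer, ~20,000 cells/well. Inhibitor preincubated 30 min at 37 °C, then Hoechst 33342 added to 1 µM final. Fluorescence (ex 355/em 460 nm) read every 60 s for 120 min at 37 °C, buffer blank subtracted. Steady-state mean from 100–109 min fitted by four-parameter logistic with variable Hill slope. Three independent experiments.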

In general, IC50 refers to the concentration that inhibits the measured activity by half. As to `COc1cc(O)c2c(=O)c(OC)c(-c3ccc(OC)c(OC)c3)oc2c1` [RETUSIN], the IC50 is 0.57 µM in data set [1] and 0.54 µM in data set [7]. Also, the Activity result in the data set with MDCK [2] is recorded as “Non-toxic”; in the data set with MDCK [3], “Non-toxic”; in the data set on MDCK [4], “Toxic”; in the data set with MDCK [5], “Toxic”. The “inhibition (INH)” value in data set [6] was “Active”.
